In ChEMBL document CHEMBL1649281, “Detection of the novel extended-spectrum beta-lactamase OXA-161 from a plasmid-located integron in Pseudomonas aeruginosa clinical isolates from Spain” (2009):
≈ marks a conversion by molar mass, not a printed value.

How the values were obtained:
Type in all cases: functional
Pseudomonas aeruginosa [1] = experiment: Antibacterial activity against Pseudomonas aeruginosa PAO1 harboring Pseudomonas aeruginosa plasmid DNA isolated from wound infection of patient by Etest
Pseudomonas aeruginosa [2] = experiment: Antibacterial activity against Pseudomonas aeruginosa PAO1 harboring Pseudomonas aeruginosa plasmid DNA lung biopsy specimen of patient by Etest
Pseudomonas aeruginosa [3] = experiment: Antibacterial activity against Pseudomonas aeruginosa isolated from wound infection of patient by Etest
Pseudomonas aeruginosa [4] = experiment: Antibacterial activity against Pseudomonas aeruginosa PAO1 by Etest
Pseudomonas aeruginosa [5] = experiment: Antibacterial activity against Pseudomonas aeruginosa isolated from lung biopsy specimen of patient by Etest
Pseudomonas aeruginosa [6] = experiment: Antibacterial activity against Pseudomonas aeruginosa PAO1 harboring cloned pUCPOXA-2 by CLSI broth microdilution method
How it was run: (§1)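 CLSI standard broth microdilution MICs were determined for carbenicillin, ceftazidime, and ceftazidime plus clavulanate held at a fixed 4 μg/ml.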

Pseudomonas aeruginosa [7] = experiment: Antibacterial activity against Pseudomonas aeruginosa PAO1 harboring Pseudomonas aeruginosa plasmid DNA isolated from wound infection of patient by CLSI broth microdilution method
How it was run: (§2)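 Plasmid DNA from the clinical isolate was electroporated into PAO1, and transformants were selected on LB agar with 20 μg/ml ceftazidime. Transformants were confirmed by double-disk synergy test and PCR. CLSI broth microdilution MICs were determined for carbenicillin, ceftazidime, and ceftazidime plus fixed 4 μg/ml clavulanate.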

Pseudomonas aeruginosa [8] = experiment: Antibacterial activity against Pseudomonas aeruginosa isolated from lung biopsy specimen of patient by CLSI broth microdilution method; how it was run: as §1
Pseudomonas aeruginosa [9] = experiment: Antibacterial activity against Pseudomonas aeruginosa PAO1 by CLSI broth microdilution method
How it was run: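 MIC by standard CLSI broth microdilution, tested with carbenicillin, ceftazidime, and ceftazidime plus clavulanate at 4 μg/ml. P. aeruginosa PAO1 was the recipient strain, with transformants produced by electroporation and selected on LB agar with 20 μg/ml ceftazidime.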

Pseudomonas aeruginosa [10] = experiment: Antibacterial activity against Pseudomonas aeruginosa PAO1 harboring cloned pUCPOXA-161 by CLSI broth microdilution method; how it was run: as §1
Pseudomonas aeruginosa [11] = experiment: Antibacterial activity against Pseudomonas aeruginosa isolated from wound infection of patient by CLSI broth microdilution method; how it was run: as §1
Pseudomonas aeruginosa [12] = experiment: Antibacterial activity against Pseudomonas aeruginosa PAO1 harboring Pseudomonas aeruginosa plasmid DNA lung biopsy specimen of patient by CLSI broth microdilution method; how it was run: as §2
Pseudomonas aeruginosa [13] = experiment: Antibacterial activity against Pseudomonas aeruginosa PAO1 harboring cloned pUCPOXA-161 by Etest
Pseudomonas aeruginosa [14] = experiment: Antibacterial activity against Pseudomonas aeruginosa PAO1 harboring cloned pUCPOXA-2 by Etest

Compound	MIC (Pseudomonas aeruginosa [1]) [µg/mL]	MIC (Pseudomonas aeruginosa [2]) [µg/mL]	MIC (Pseudomonas aeruginosa [3]) [µg/mL]	MIC (Pseudomonas aeruginosa [4]) [µg/mL]	MIC (Pseudomonas aeruginosa [5]) [µg/mL]	MIC (Pseudomonas aeruginosa [6]) [µg/mL]	MIC (Pseudomonas aeruginosa [7]) [µg/mL]	MIC (Pseudomonas aeruginosa [8]) [µg/mL]	MIC (Pseudomonas aeruginosa [9]) [µg/mL]	MIC (Pseudomonas aeruginosa [10]) [µg/mL]	MIC (Pseudomonas aeruginosa [11]) [µg/mL]	MIC (Pseudomonas aeruginosa [12]) [µg/mL]	MIC (Pseudomonas aeruginosa [13]) [µg/mL]	MIC (Pseudomonas aeruginosa [14]) [µg/mL]
COLISTIN	2	2	2	2	2	–	–	–	–	–	–	–	–	–
GENTAMICIN	12	8	32	2	64	–	–	–	–	–	–	–	–	–
NC[C@H]1O[C@H](O[C@H]2[C@H](O)[C@@H](O[C@H]3O[C@H](CO)[C@@H](O)[C@H](N)[C@H]3O)[C@H](N)C[C@@H]2N)[C@H](N)C[C@@H]1O [TOBRAMYCIN]	12 (≈ 25.7 µM)	12 (≈ 25.7 µM)	48 (≈ 103 µM)	1 (≈ 2.14 µM)	64 (≈ 137 µM)	–	–	–	–	–	–	–	–	–
CC(C)(O/N=C(\C(=O)N[C@@H]1C(=O)N2C(C(=O)[O-])=C(C[n+]3ccccc3)CS[C@H]12)c1csc(N)n1)C(=O)O [CEFTAZIDIME]	–	–	–	–	–	8 (≈ 14.6 µM)	128 (≈ 234 µM)	> 256	2 (≈ 3.66 µM)	64 (≈ 117 µM)	> 256	128 (≈ 234 µM)	–	–
NCC[C@H](O)C(=O)N[C@@H]1C[C@H](N)[C@@H](O[C@H]2O[C@H](CN)[C@@H](O)[C@H](O)[C@H]2O)[C@H](O)[C@H]1O[C@H]1O[C@H](CO)[C@@H](O)[C@H](N)[C@H]1O [AMIKACIN]	12 (≈ 20.5 µM)	12 (≈ 20.5 µM)	32 (≈ 54.6 µM)	3 (≈ 5.12 µM)	64 (≈ 109 µM)	–	–	–	–	–	–	–	–	–
CC1(C)S[C@@H]2[C@H](NC(=O)C(C(=O)O)c3ccccc3)C(=O)N2[C@H]1C(=O)O (stereo not given in full) [CARBENICILLIN]	–	–	–	–	–	> 256	128 (≈ 338 µM)	128 (≈ 338 µM)	32 (≈ 84.6 µM)	128 (≈ 338 µM)	128 (≈ 338 µM)	128 (≈ 338 µM)	–	–
C[C@@H](O)[C@H]1C(=O)N2C(C(=O)O)=C(S[C@@H]3CN[C@H](C(=O)N(C)C)C3)[C@H](C)[C@H]12 [MEROPENEM]	0.75 (≈ 1.96 µM)	0.75 (≈ 1.96 µM)	6 (≈ 15.6 µM)	0.38 (≈ 0.991 µM)	8 (≈ 20.9 µM)	–	–	–	–	–	–	–	0.5 (≈ 1.3 µM)	0.38 (≈ 0.991 µM)
CCN1CCN(C(=O)N[C@@H](C(=O)N[C@@H]2C(=O)N3[C@@H]2SC(C)(C)[C@@H]3C(=O)O)c2ccccc2)C(=O)C1=O [PIPERACILLIN]	16 (≈ 30.9 µM)	32 (≈ 61.8 µM)	24 (≈ 46.4 µM)	2 (≈ 3.86 µM)	24 (≈ 46.4 µM)	–	–	–	–	–	–	–	24 (≈ 46.4 µM)	48 (≈ 92.7 µM)
C[C@@H](O)[C@H]1C(=O)N2C(C(=O)O)=C(SCCNC=N)C[C@H]12 [IMIPENEM ANHYDROUS]	1 (≈ 3.34 µM)	1 (≈ 3.34 µM)	16 (≈ 53.4 µM)	1.5 (≈ 5.01 µM)	32 (≈ 107 µM)	–	–	–	–	–	–	–	1.5 (≈ 5.01 µM)	1.5 (≈ 5.01 µM)
CO/N=C(\C(=O)N[C@@H]1C(=O)N2C(C(=O)[O-])=C(C[N+]3(C)CCCC3)CS[C@H]12)c1csc(N)n1	8 (≈ 16.6 µM)	8 (≈ 16.6 µM)	16 (≈ 33.3 µM)	1 (≈ 2.08 µM)	12 (≈ 25 µM)	–	–	–	–	–	–	–	–	–
